Assay results as given in ChEMBL document CHEMBL2380292, “Discovery of SAR184841, a potent and long-lasting inhibitor of 11β-hydroxysteroid dehydrogenase type 1, active in a physiopathological animal model of T2D” (Bioorg Med Chem Lett, 2013).
pIC50: −log10 of the molar value.

How the values were obtained:
Mus musculus [1] = assay: Antidiabetic activity in diet induced obese C57Bl/6J mouse assessed as plasma glucose level at 10 mg/kg, po qd administered for 4 weeks (reference value: 297 +/- 15 mg/dL); format: functional
Mus musculus [2] = assay: Antidiabetic activity in diet induced obese C57Bl/6J mouse assessed as plasma glucose level at 3 mg/kg, po qd administered for 4 weeks (reference value: 297 +/- 15 mg/dL); format: functional
Mus musculus [3] = assay: Inhibition of 11beta-HSD1 in mouse adipose tissue at 3 mg/kg, po after 24 hrs; format: functional
Procedure, shortened: (§1)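 Pharmacodynamic study in mice: single oral 3 mg/kg dose, with liver and fat 11β-HSD1 activity followed over 24 h post-dosing.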

Mus musculus [4] = assay: Inhibition of 11beta-HSD1 in mouse liver at 3 mg/kg, po after 24 hrs; format: functional; procedure, shortened: as §1
Mus musculus [5] = assay: Inhibition of 11beta-HSD1 in mouse adipose tissue at 3 mg/kg, po after 7 hrs; format: functional; procedure, shortened: as §1
[6] = Oral bioavailability in rat at 10 mg/kg; format: ADME, organism-based; settings: in vivo
Mus musculus [7] = assay: Inhibition of 11beta-HSD1 in mouse liver at 3 mg/kg, po after 7 hrs; format: functional; procedure, shortened: as §1
[8] = Volume of distribution at steady state in rat at 3 mg/kg, iv and 10 mg/kg, po; format: ADME, organism-based; settings: in vivo, read-out: Vdss
[9] = AUC (0 to infinity) in rat plasma at 10 mg/kg, po; format: ADME, organism-based; design: time infinity, dose 10 mg/kg, route oral
[10] = Cmax in rat plasma at 10 mg/kg, po; format: ADME, organism-based; design: dose 10 mg/kg, route oral
Xenopus laevis = species on record: Xenopus laevis; assay: Toxicity in Xenopus laevis by teratogenicity assay; format: organism-based; settings: in vivo
Salmonella typhimurium = assay: Genotoxicity in Salmonella typhimurium by Ames test; format: toxicity, organism-based; settings: salmonella enterica subsp. enterica serovar typhimurium
[11] = Solubility of the compound in aqueous buffer up to pH 4.5; format: physicochemical
Mus musculus [12] = assay: Ex vivo inhibition of 11beta-HSD1 in C57Bl/6J mouse liver at 30 mg/kg, po after 16 hrs; format: functional
Procedure, shortened: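 Mice given a single oral dose as a suspension in Tween 80/0.6% methylcellulose (0.5/99.5, v/v) at 10 mL/kg. At 2 h or 16 h post-dose, animals were killed by cervical dislocation and 50 mg liver and 200 mg subcutaneous fat were taken for 11β-HSD1 activity. Reactions were stopped with HCl 1 N/methanol (1/1). 3H-cortisone and 3H-cortisol were quantified by HPLC with flow scintillation detection.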

Cytochrome P450 3A4 = Cytochrome P450 3A4 (Homo sapiens, UniProt P08684); assay: Inhibition of CYP3A4 (unknown origin); format: ADME
Liver microsomes = assay: Metabolic stability in rat liver microsomes; format: ADME, Microsome
[13] = biological target: T1, 11-beta-hydroxysteroid dehydrogenase type 2 (Homo sapiens, UniProt P80365); assay: Inhibition of human 11beta-HSD2
T1 sequence (P80365 whole entry): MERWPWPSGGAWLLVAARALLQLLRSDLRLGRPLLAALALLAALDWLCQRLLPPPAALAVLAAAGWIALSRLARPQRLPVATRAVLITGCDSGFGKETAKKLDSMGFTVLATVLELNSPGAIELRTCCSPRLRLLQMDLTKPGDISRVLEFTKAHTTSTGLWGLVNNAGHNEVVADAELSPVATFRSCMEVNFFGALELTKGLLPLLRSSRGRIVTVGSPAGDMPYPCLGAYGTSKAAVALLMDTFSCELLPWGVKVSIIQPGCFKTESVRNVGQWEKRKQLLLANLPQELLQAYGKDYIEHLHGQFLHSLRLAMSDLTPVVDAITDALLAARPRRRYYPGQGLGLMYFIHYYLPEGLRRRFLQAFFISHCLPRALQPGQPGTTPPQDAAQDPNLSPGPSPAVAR

[14] = biological target: 11-beta-hydroxysteroid dehydrogenase 1 (Homo sapiens, UniProt P28845); assay: Inhibition of human recombinant 11beta-HSD1 by scintillation proximity assay
[15] = Induction of cytochrome P450 (unknown origin); format: ADME; settings: human
Mus musculus [16] = species on record: Mus musculus; assay: Toxicity in C57Bl/6J mouse assessed as HPA axis biomarker modification; format: organism-based; settings: in vivo
Mus musculus [17] = assay: Hepatotoxicity in C57Bl/6J mouse assessed as alteration of liver function biomarkers at 1 to 10 mg/kg, po after 4 weeks; format: toxicity, organism-based; design: dose 1-10 mg/kg, route oral; settings: in vivo, 672 h
[18] = Plasma concentration in C57Bl/6J mouse at 3 mg/kg, po 22 hrs post last dose; format: ADME, organism-based; design: dose 3 mg/kg, route oral
Procedure, shortened: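 C57Bl/6J mice, 20 weeks old, kept on a high-fat/high-fructose diet (diet-induced obese), were dosed orally once daily for 4 weeks at 1, 3 or 10 mg/kg/day in methylcellulose-Tween 80 vehicle. Lean and obese vehicle-treated controls were included, with n = 9–10 per group. Food intake and body weight were followed. Plasma drug levels were taken at study end, about 22 h after the last dose.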

Mus musculus [19] = assay: Antidiabetic activity in diet induced obese C57Bl/6J mouse assessed as increase of glucose tolerance at 10 mg/kg, po after 3 weeks by oral glucose tolerance test; format: functional
Mus musculus [20] = assay: Antidiabetic activity in po dosed C57Bl/6J mouse assessed as reduction in plasma glucose level administered for 4 weeks; format: functional, organism-based
Mus musculus [21] = assay: Antidiabetic activity in diet induced obese C57Bl/6J mouse assessed as liver triglyceride level at 10 mg/kg, po qd administered for 4 weeks (reference value: 210.5 +/- 15.4 mg/g); format: functional
Mus musculus [22] = assay: Antidiabetic activity in diet induced obese C57Bl/6J mouse assessed as liver triglyceride level at 1 mg/kg, po qd administered for 4 weeks (reference value: 210.5 +/- 15.4 mg/g); format: functional
Mus musculus [23] = assay: Antidiabetic activity in diet induced obese C57Bl/6J mouse assessed as plasma cholesterol level at 10 mg/kg, po qd administered for 4 weeks (reference value: 154.3 +/- 8.6 mg/dL); format: functional
Mus musculus [24] = assay: Antidiabetic activity in diet induced obese C57Bl/6J mouse assessed as plasma cholesterol level at 3 mg/kg, po qd administered for 4 weeks (reference value: 154.3 +/- 8.6 mg/dL); format: functional
Mus musculus [25] = assay: Antidiabetic activity in diet induced obese C57Bl/6J mouse assessed as plasma cholesterol level at 1 mg/kg, po qd administered for 4 weeks (reference value: 154.3 +/- 8.6 mg/dL); format: functional
Mus musculus [26] = assay: Antidiabetic activity in diet induced obese C57Bl/6J mouse assessed as plasma triglyceride level at 10 mg/kg, po qd administered for 4 weeks (reference value: 36.2 +/- 2.1 […]); format: functional
Mus musculus [27] = assay: Antidiabetic activity in diet induced obese C57Bl/6J mouse assessed as plasma triglyceride level at 3 mg/kg, po qd administered for 4 weeks (reference value: 36.2 +/- 2.1 […]); format: functional
Mus musculus [28] = assay: Antidiabetic activity in diet induced obese C57Bl/6J mouse assessed as plasma leptin level at 1 mg/kg, po qd administered for 4 weeks (reference value: 22.5 +/- 2.4 ng/mL); format: functional
in vivo [29] = settings: rat, brain, po, 10 mg/kg
in vivo [30] = settings: rat, adipose tissue, po, 10 mg/kg
in vivo [31] = settings: rat, liver, po, 10 mg/kg

11-beta-hydroxysteroid dehydrogenase 1, sequence (P28845 whole entry): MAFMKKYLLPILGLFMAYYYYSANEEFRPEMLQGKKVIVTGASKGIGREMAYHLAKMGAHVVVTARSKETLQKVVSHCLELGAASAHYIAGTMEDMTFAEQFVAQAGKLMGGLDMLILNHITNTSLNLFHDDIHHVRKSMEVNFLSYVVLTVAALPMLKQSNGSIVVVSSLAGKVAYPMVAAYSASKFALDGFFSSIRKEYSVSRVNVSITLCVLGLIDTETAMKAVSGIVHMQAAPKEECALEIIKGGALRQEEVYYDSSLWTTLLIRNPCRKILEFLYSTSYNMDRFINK
Cytochrome P450 3A4, sequence (P08684 whole entry): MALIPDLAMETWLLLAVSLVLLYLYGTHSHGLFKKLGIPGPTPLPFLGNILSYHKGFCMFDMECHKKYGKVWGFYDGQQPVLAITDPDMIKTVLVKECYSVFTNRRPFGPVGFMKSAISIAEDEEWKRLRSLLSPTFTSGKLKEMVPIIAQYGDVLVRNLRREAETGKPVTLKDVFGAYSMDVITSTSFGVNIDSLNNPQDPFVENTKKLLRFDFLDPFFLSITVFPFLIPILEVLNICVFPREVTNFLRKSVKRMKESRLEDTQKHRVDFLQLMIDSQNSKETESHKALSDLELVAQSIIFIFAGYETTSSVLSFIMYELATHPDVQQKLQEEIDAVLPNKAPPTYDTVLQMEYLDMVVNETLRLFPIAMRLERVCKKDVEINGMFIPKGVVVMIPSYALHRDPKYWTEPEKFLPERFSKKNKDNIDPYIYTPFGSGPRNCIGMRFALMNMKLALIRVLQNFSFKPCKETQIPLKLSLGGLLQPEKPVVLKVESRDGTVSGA

- bioavailability [6]: 25%
- Vd [8]: 14 L/kg
- AUC(0-inf) [9]: 580 ng·h/mL
- Cmax [10]: 556 ng/mL
- solubility [11]: > 2000 µg/mL
- pIC50 (Cytochrome P450 3A4): < 4.30
- Stability (Liver microsomes): 15%
- pIC50 [13]: 5.40
- pIC50 [14]: 8.40
- Activity [15]: Not Active
- concentration at 22 h [18]: 3.8 nM
- Kp (in vivo [29]): 0.14
- Kp (in vivo [30]): 2.2
- Kp (in vivo [31]): 224
Structure (SMILES): CC(C)(C)N1CCN(c2ccc(N3CCN(C(=O)N[C@H]4C5CC6CC4C[C@](C(N)=O)(C6)C5)c4ccccc43)nc2)CC1
- Activity (Mus musculus [1]): 224.6 mg/dL
- Activity (Mus musculus [2]): 251 mg/dL
- inhibition in vivo at 3 mg/kg (Mus musculus [3]): 40%
- inhibition in vivo at 3 mg/kg (Mus musculus [4]): 60%
- inhibition in vivo at 3 mg/kg (Mus musculus [5]): > 90%
- inhibition in vivo at 3 mg/kg (Mus musculus [7]): > 90%
- Activity (Xenopus laevis): Non-toxic
- Activity (Salmonella typhimurium): Non-toxic
- inhibition in vivo at 30 mg/kg (Mus musculus [12]): 72%
- Activity (Mus musculus [16]): Non-toxic
- Activity (Mus musculus [17]): Non-toxic
- Activity (Mus musculus [19]): -23%
- Activity (Mus musculus [20]): Dose-dependent effect
- Activity (Mus musculus [21]): 129.1 mg/g
- Activity (Mus musculus [22]): 167.4 mg/g
- Activity (Mus musculus [23]): 123.6 mg/dL
- Activity (Mus musculus [24]): 125.1 mg/dL
- Activity (Mus musculus [25]): 127.7 mg/dL
- Activity (Mus musculus [26]): 35 mg/mL
- Activity (Mus musculus [27]): 38.4 mg/mL
- Activity (Mus musculus [28]): 14.9 ng/mL
